Source: PubChem (several laboratories)
Only some compounds are listed: those with a hit (about 2.2% of all), similar ones and a draw of the others.
MT stabilizer: stabilizes microtubules in HeLa cells | HeLa tubulin immunostaining HCS, 24 h; share of cells brighter than vehicle mean+2SD | 200,000 compounds, 0.83% hits | % tubulin-high responders, % at 10 µM;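 active = plate Z-score above 3 for both tubulin-high and condensed-nucleus cell shares, with cell loss under 80%, at 10 µM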;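 also: anti alpha tubulin signal scored within the nucleus-defined area of each cell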
bCat nuc transl: alters nuclear translocation of beta-catenin in HeLa cells. nuclear translocation activity, % at 5 µM. immunofluorescence imaging. AID 1665. 190,000 compounds, 0.3% hits;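 active = nuclear translocation activity above 50% at 5 µM, with a well cell count of 50 or more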;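 also: per-cell ratio of nuclear to cytoplasmic median beta-catenin stain intensity; plate controls were DMSO negative control for no effect and GSK-3 inhibitor IX positive control for full effect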
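Test system: human HeLa cell line; Doses: 5 µM primary, 0.02–20 µM confirmation; Incubation: 24 h compound exposure, 37°C; Detection: beta-catenin immunofluorescence imaging with DAPI; Read-out: beta-catenin nuclear/cytoplasmic ratio, % activation.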
APP transl inh: APP translation inhibition; 190,000 compounds, 0.82% hits; SH-SY5Y APP 5'UTR-luciferase reporter, luminescence; inhibition, % at 2 µM;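 active = inhibition above a set limit, derived from the sample mean plus 3 SD, cut at about 45% in these data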
BaF3 parental: reduces parental Ba/F3 cell viability, JAK2V617F counter-screen | CellTiter-Glo ATP luminescence | inhibition, % at 5.6 µM | 220,000 compounds, 1.1% hits | AID 1486;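 active = inhibition above a per-campaign cutoff, the mean inhibition of all tested compounds plus 3 SD, cut at about 27% in these data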;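 also: 0% = DMSO wells and 100% = JAK Inhibitor I control wells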
Ba/F3 V617F tox: loss of viability in JAK2V617F-driven Ba/F3 cells | inhibition, % at 5.6 µM | Ba/F3 EpoR-JAK2V617F viability, ATP luminescence | 220,000 compounds, 1.1% hits;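 active = inhibition above the campaign mean plus 3 SD over all tested compounds, cut at about 24% in these data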;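 also: cytokine-independent growth of Ba/F3 cells driven by EpoR plus mutant JAK2; 0% = DMSO-treated cells and 100% = JAK inhibitor I control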
IEC-6 cytotox: counter-screen for KLF5 inhibitors: cytotoxicity in IEC-6 cells; IEC-6 cytotoxicity, luminescence viability; inhibition, % at 5 µM; 290,000 compounds, 0.78% hits; AID 1825; in the data active = inhibition above about 22%;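 also: 0% = plate median of test compound wells and 100% = cytotoxic reference compound wells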
* marks the source's active call; other numbers are inactive results; · = no result shown.

SMILES | MT stabilizer | bCat nuc transl | APP transl inh | BaF3 parental | Ba/F3 V617F tox | IEC-6 cytotox
COc1ccccc1-n1cnc2cc(NCc3cccs3)ccc21 | 18.0* | 162.2* | 93.1* | 72.7* | 72.8* | 82.1*
CCN1CCN(C(=O)c2ccc3c(c2)c(C)c(C)n3Cc2ccccc2)CC1 | · | 0.8 | -5.8 | 3.4 | -1.7 | -0.5
CC(C)(C)n1cnc2cc(NCc3cccs3)ccc21 | 2.8 | 1.0 | -28.3 | 4.0 | 6.4 | 4.9
COc1ccc(OC)c2c1cc(C(=O)N[C@H](C(=O)N1CCC(C(=O)O)CC1)C(C)C)n2C | · | · | · | · | · | -2.7
COc1ccc(CCN2CCC(Nc3nc4ccccc4n3Cc3ccc(F)cc3)CC2)cc1 | 17.4 | 5.2 | 2.8 | 40.7* | 74.9* | 4.2
COc1ccc(C(=O)Nc2ccc3c(c2)C(=O)N(C)C3=O)cc1OC | · | · | · | · | · | 3.6
O=[N+]([O-])c1ccc(OCCO)nc1 | · | -1.0 | · | -6.5 | -4.0 | 4.5
CCN1CCN(c2cc(C)c3cc(NC(=O)c4ccncc4)ccc3n2)CC1 | 1.9 | 0.7 | -1.3 | · | · | ·
Brc1ccc2[nH]c3c(N4CCc5ccccc5C4)ncnc3c2c1 | 7.0 | 11.4 | 10.4 | 1.4 | 1.1 | -1.5
O=C1C2C3C=CC(C3)C2C(=O)N1CCCCCCN1C(=O)C2C3C=CC(C3)C2C1=O (centres undefined) | 1.7 | -1.6 | 12.2 | 7.4 | -0.4 | -4.5
O=[N+]([O-])c1ccc(N/N=C/c2cccc(O)c2O)cc1 | · | · | · | · | · | 2.1
O=C(O)Cc1c(C(=O)O)nnn1-c1ccc(Cl)cc1Cl | 3.6 | -3.3 | 50.5* | 5.7 | 2.7 | -3.8
CCC(C)(C)c1ccc(OCCCC[n+]2cccc(C)c2)c(C(C)(C)CC)c1 | 78.9 | · | 2.6 | 87.0* | 101.4* | 16.2
CC1(C)CCN2CCC(C)(C)c3c(O)ccc1c32 | · | · | · | · | · | 4.9
O=C(/C=C\c1ccco1)Nc1cc([N+](=O)[O-])ccc1F | 3.6 | 55.9* | 94.2* | 43.4* | 73.4* | -2.7
Oc1c(C(c2cccs2)N2CCN(c3ccccc3)CC2)ccc2cccnc12 (centres undefined) | 4.1 | 14.6 | 59.3* | 83.3* | 98.4* | 0.3
CC1=Nc2cc(C(=O)NCc3ccco3)ccc2Sc2ccc(C)cc21 | 3.7 | 73.3* | 96.3* | 80.4* | 83.5* | 80.0*
CC(C)C(C(=O)NCC1CCCO1)N(C(=O)CNS(=O)(=O)c1ccccc1)C1CCCCC1 (centres undefined) | · | · | · | · | · | 5.7
CCOC(=O)COc1ccc(S(=O)(=O)Nc2cccc(SC)c2)cc1 | 2.2 | 2.5 | 68.7* | 2.5 | 0.2 | 0.6
O=C(NCc1ccc2c(c1)OCO2)c1cc([N+](=O)[O-])ccc1N1CCCCC1 | 16.4* | 106.8* | 79.2* | 47.7* | 62.7* | 54.8*
CCOc1cccc(C(=O)Nc2ccccc2C(=O)N2CCN(C)CC2)c1 | · | · | · | · | · | 1.3
CC(C)CN(CC(C)C)C(=S)Nc1ccc(Cl)cc1 | 4.5 | -3.9 | 4.2 | 42.6* | 33.2* | -1.3
COc1cccc(OCCNC(=O)c2cccc(OC)c2)c1 | 1.9 | · | 45.0* | 0.6 | -5.6 | 7.8
O=C(NCCCN1CCOCC1)c1ccccc1 | 0.9 | -1.6 | -14.2 | 39.5* | -3.2 | -2.5
CC(C)CCNCC1OCc2ccccc2CO1 | 3.4 | 0.7 | 3.8 | 0.0 | -1.5 | -0.5
SMILES | MT stabilizer | bCat nuc transl | APP transl inh | BaF3 parental | Ba/F3 V617F tox | IEC-6 cytotox
CCNC(=S)NNC(=O)c1ccccn1 | 4.1 | · | 9.6 | 5.7 | 2.5 | -11.0
Cc1ccc(NC(=O)CN2C(=O)CSc3ccc(S(=O)(=O)N4CCCCC4)cc32)cc1 | · | · | · | · | · | 10.0
O=C(CN1C(=O)NC2(CCOc3ccccc32)C1=O)NCC(F)(F)F (centres undefined) | · | · | · | · | · | -0.8
NNC(=O)COc1ccc2oc3c(c2c1)CCCC3 | · | · | · | · | · | 5.2
O=C(COc1ccc2c(c1)oc(=O)c1ccccc12)NCCCN1CCOCC1 | · | · | · | · | · | -2.1
O=C1N/C(=N\N=C\c2cccs2)SC1Cc1cccc(Cl)c1Cl (centres undefined) | 13.0 | 60.0* | 4.6 | -3.2 | -1.0 | 0.9
CCN1C(=S)N[C@@H](c2cccs2)C(C(=O)OC)=C1C | · | · | · | · | · | 1.0
CCOC(=O)c1c(CSC(=N)N)n(-c2ccccc2)c2cc(Br)c(OC(C)=O)cc12 | · | 1.7 | · | -4.8 | -0.1 | 0.2
COc1ccc(CCN(C)CC(O)COc2ccc(C(C)=O)cc2OC)cc1OC (centres undefined) | · | · | · | · | · | -2.4
Cc1cc(=O)[nH]c(N/N=C/c2cc(C)n(CC(F)(F)F)c2C)n1 | · | 0.2 | · | 32.0* | 75.6* | -0.5
Cc1ccc(CNS(=O)(=O)c2c(C(=O)N3CCCCC3)c(C)n(C)c2C)o1 | · | · | · | · | · | 4.0
CCCOc1ccccc1/C=C1\SC(N2CCCCC2)=NC1=O | · | · | · | · | · | 0.9
O=C(Nc1cccn(Cc2c(F)cccc2Cl)c1=O)NC1CCCCC1 | 16.9* | -0.7 | 2.6 | 2.3 | -1.2 | -5.1
Cc1cc(C(=O)Cn2nnc3ccccc3c2=O)c(C)n1-c1ccccc1F | 1.2 | -2.1 | -197.4 | 51.8* | 46.4* | -1.5
CCOC(=O)c1c(CNc2ccncc2)n(C)c2cc(Br)c(O)cc12 | 4.6 | 3.7 | 23.7 | 40.7* | 38.4* | -3.5
COc1cccc(CCN2C(=O)C(=O)N([C@@H](CNCc3ccccc3)Cc3ccccc3F)C[C@@H]2C(C)(C)C)c1 | · | -2.8 | · | · | · | ·
COc1ccnc(N=CNOCc2ccc(F)cc2Cl)c1C#N | 3.1 | -3.6 | 82.1* | 1.2 | -4.2 | -1.7
COc1ccc(O)c(C(=O)c2cnn(-c3ccccn3)c2)c1 | 5.1 | -0.5 | -44.2 | -3.7 | -3.0 | -3.3
COc1cccc(N2CC(=O)N(c3cccc(OC)c3)CC2=O)c1 | 3.6 | -3.7 | -0.1 | -1.0 | -1.1 | -7.5
CCC(C)c1ccc(NC(=O)C2CCCN(c3ncccn3)C2)cc1 (centres undefined) | 35.7* | 1.9 | -17.8 | 1.6 | -0.8 | 3.0
CCC1(C)N=C(N)Nc2nc3cc(C)c(C)cc3n21 (centres undefined) | · | 0.1 | · | 84.9* | 73.1* | -5.3
CC1=CCC(C(=O)O)C(C(=O)NC2CCCCC2)C1 (centres undefined) | · | · | · | · | · | 8.5
O=C(c1cnc2ccccc2n1)N1CCN(c2ccc(C(F)(F)F)cn2)CC1 | · | 0.0 | · | 4.3 | -3.1 | 0.4
O=C(Nc1ccccc1N1CCCCC1)c1ccc(-c2ccc(Cl)cc2)o1 | 29.3* | 64.4* | 84.0* | -1.5 | -1.8 | -0.8
COc1ccc2nc(N=Nc3ccc(O)c4ccccc34)sc2c1 | 11.4 | 1.8 | 74.0* | 4.1 | 0.2 | 5.9
COc1cccc(OCCCCCCN2CCOCC2)c1 | 2.1 | · | 50.0* | 4.5 | 4.4 | 8.7
Nn1cnnc1N/N=C/c1cc(Br)cc(Br)c1O | 3.5 | 2.6 | 15.6 | 2.8 | 9.2 | 30.6*
Cn1nc(-c2ccccn2)nc2c(=O)n(C)c(=O)nc1-2 | · | · | 59.3* | 105.4* | 98.9* | 99.3*
CCOc1ccc(CNC(=O)c2cccc(NC(=O)C3=C(C)OCCS3)c2)cc1 | · | · | · | · | · | -0.1
COc1cc(C(=O)Oc2ccccc2/C=N/NC(=O)c2ccc(C)c(Cl)c2)cc(OC)c1OC | 3.8 | 1.6 | 50.4* | 3.1 | -1.3 | 1.1
